A short description of this data set: Toxicity liver stage against HepG2, at 10uM. It is filed as cell-based. To be noted: human, HepG2-A16-CD81EGFP cells; read-out: INHIBITION
Also on record: test concentration 10 uM, cell line HepG2-A16-CD81EGFP. In outline:
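Uninfected HepG2-A16-CD81EGFP cells, 3 × 10^3 per well, 1536-well, plated on prespotted compound at 10 μM final, parasite-free screening media added to match infected plates; puromycin 10 μM positive, DMSO 0.5% negative; run in parallel with 48 h PbLuc assay at 37 °C, 5% CO2; viability by CellTiter-Glo luminescence, normalized to controls.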
Regarding `CCc1nnc(Nc2cc(C)nc(C3CN(C(C)=O)CCO3)c2)s1` (configuration not stated), the cytotoxicity at 10 µM turned out to be 4.74%.
Regarding `COc1ccc(-c2nnc(C(C)N3CCOCC3)o2)cc1` (configuration not stated), the cytotoxicity at 10 µM was -10.4%.
In the case of `CN1CCN(Cc2cccc(NCc3cc[nH]n3)c2)CC1` it was 11.2%; in that of `CCCNC(=O)Cn1cc(-c2ccccc2)cn1`, -0.553%.
As for `Cc1ccc(CC(=O)N2CCCC(c3ccn[nH]3)C2)cn1` (configuration not stated), the figure is 0.691%; as for `Cc1n[nH]c(C2CN(C(=O)c3ccn(C)c(=O)c3)CCO2)n1` (configuration not stated), -5.3%.
As for `COCCN1CCOCC12CCN(c1nccs1)CC2`, the figure is -102%; as for `O=C1NCCCCC1SCc1coc(-c2ccc(F)cc2)n1` (configuration not stated), 47.5%.
`CN(C(=O)c1cccc(C(=O)NS(C)(=O)=O)c1)c1ccccc1`: the cytotoxicity at 10 µM was -2.35%.
In the case of `CCN(CC)CC(=O)NCc1cccnc1-n1cnc2ccccc21` it was 1.77%.
As for `CC(C)c1nc(NC(=O)CCCn2cccc2)n(C)n1`, the figure is -7.71%.
In the case of `NC(=O)C1CCN(c2ccc3cc(Br)ccc3n2)C1` (configuration not stated) it was 7.87%; in that of `Cc1ccc(C2(O)CCN(Cc3nc(C)n4ccccc34)CC2)nc1`, 3.43%.
On to `Cc1ccc(CN2CCC3(CC2)CCN(Cc2ccco2)CC3)cc1`, for which the cytotoxicity at 10 µM is 2.44%.
As for `COCCNC(=O)Cn1cc(OCc2ccc(F)cc2)c(=O)cc1CO`, the figure is 2.73%; as for `CCCc1nnc(N2CCN(c3cccc(C)c3C)CC2)o1`, 9.59%; as for `CN(CC(=O)NCCc1cc2ccccc2o1)S(C)(=O)=O`, 6.56%.
In the case of `Cc1csc(N(C)C(=O)C(c2c(F)cccc2Cl)N(C)C)n1` (configuration not stated) it was -44.3%.
On to `Cc1ccc(CN2CCn3c(CN4CCN(C)CC4)cnc3C2C)s1` (configuration not stated), for which the cytotoxicity at 10 µM amounted to 8.39%.
As for `Cc1n[nH]c(=O)c2c(NC(=O)CN3CCC(C)CC3)oc(C)c12`, the figure is -1.5%; as for `c1cnc(N2CCC(c3n[nH]c4ncccc34)C2)nc1` (configuration not stated), -4.47%; as for `N#Cc1cc(NC(=O)c2ccsc2)ccc1N1CCC(O)CC1`, 4.77%.
In the case of `CN1CCOC(CNCC(=O)NCCc2ccc3c(c2)OCCO3)C1` (configuration not stated) it was -10.2%; in that of `COC[C@]12COC[C@H]1CN(C(=O)c1ccc(F)cc1C)C2`, -135%; in that of `O=C(N[C@H]1CN(C2CCOCC2)C[C@@H]1C1CC1)c1ccon1`, 5.21%.
With `CC(C)CCS(=O)(=O)N1CCCC(c2nncn2C(C)C)C1` (configuration not stated), the cytotoxicity at 10 µM was determined as 5.04%.
As for `CC(C)Cc1cc(NC(=O)c2ccc3[nH]nnc3c2)n(C)n1`, the figure is -7%.
In the case of `CN(C)C(=O)[C@H]1CC[C@@H]2[C@@H](CCN2Cc2ccccn2)O1` it was 3.21%.
In the case of `COCc1ccc(C(=O)N2CCC(c3cc4ncc(C)nc4[nH]3)C2)cc1` (configuration not stated) it was -25.6%; in that of `Cc1nc(NCC2CC2)nc2c1COCC21CCN(CC(=O)N(C)C)C1` (configuration not stated), -78.5%.
For the compound `O=C(Cc1ccccc1)N1CCCC2(COCCN(CC3CC3)C2)C1` (configuration not stated), the cytotoxicity at 10 µM was -1.03%.
With `O=C1NC2(CCN(Cc3ccoc3)CC2)CC1c1ccncc1` (configuration not stated), the cytotoxicity at 10 µM amounted to 6.05%.
In the case of `O=C(NCCn1nc(C2CCNC2)c2cccnc21)c1ccccc1` (configuration not stated) it was -23.9%; in that of `CCOCC1CN(S(C)(=O)=O)Cc2cnn(C)c21` (configuration not stated), -15.4%; in that of `COc1cc2ccn(CCCO)c(=O)c2cc1F`, -7.91%.
As for `CC(C)c1nc(CN2CCCCC2Cn2cncn2)cs1` (configuration not stated), the cytotoxicity at 10 µM was -5.06%.
In the case of `Cn1ccc2c(-c3cc(N)nc(N4CCOCC4)n3)ccnc21` it was -3.67%; in that of `Cc1nccc([C@@H]2C[C@@H]3CCN(S(=O)(=O)C4CC4)C[C@H]3O2)n1`, -5.9%.
In the case of `Cc1nc(N2CCCC2)ncc1-c1cc(O)n2ncnc2n1` it was 10.6%; in that of `Cc1ncncc1C(=O)N1CCCC(n2ccnc2C)C1` (configuration not stated), -2.17%.
In the case of `CCN(Cc1cccc2c1OCO2)C(=O)NC1CC1` it was -9.48%.
For the compound `COC(=O)N(C)CCCC(=O)Nc1[nH]nc(-c2ccncc2)c1C`, the cytotoxicity at 10 µM was -0.946%.
In the case of `COc1ccccc1C(=O)N1Cc2cc(C)ccc2OCC1CN(C)C` (configuration not stated) it was 5.2%; in that of `O=c1[nH]c2nc(N3CCSCC3)ncc2c(=O)n1-c1ccc(F)cc1`, 9.82%.
Consider `CCN1CCN(C2CCN(Cc3cc(C)on3)CC2)C1=O`, for which the cytotoxicity at 10 µM is -5.74%.
In the case of `CCc1noc(CN2CCN(CC(O)c3ccccc3)CC2)n1` (configuration not stated) it was 1.19%; in that of `COc1ccc(CC(=O)N2CCN(c3nccn3C)CC2)cc1`, 5.06%.
As for `COCCC(=O)N(Cc1ccccn1)Cc1ccccc1C`, the figure is 2.14%; as for `Cc1ccsc1C(=O)NC1CCS(=O)(=O)c2ccccc21` (configuration not stated), 2.93%.
As for `O=C(CCN1CCCCC1)N1CCC(Cc2ccc(CO)cc2)C1` (configuration not stated), the cytotoxicity at 10 µM is -7.33%.
As for `CC(C)c1csc(C2CCCN(C(=O)c3ccc(=O)n(C)n3)C2)n1` (configuration not stated), the figure is 9.24%; as for `COCCN(Cc1cc(O)nc2ccccc12)C(=O)NC(C)C`, 7.66%.
As for `CCCc1n[nH]cc1C(=O)NCC1COc2cc(OC)ccc2C1` (configuration not stated), the figure is -0.506%; as for `COc1cccc2c1OCC(NC(=O)NCCc1ccccn1)C2` (configuration not stated), 5.69%; as for `Cc1nc(C)n(C2CCCN(C(=O)c3sccc3C)C2)n1` (configuration not stated), -8.93%.
As for `O[C@@H]1C[C@H]2CN(CC3CCCCC3)[C@H](Cc3ccccc3)CN2C1`, the figure is 0.13%; as for `COC1(CNC(=O)c2ccc(Cl)c(Cl)c2)CCSC1` (configuration not stated), 2.05%.
For the compound `CCN1CC(C(=O)NCCc2csc(-c3ccncc3)n2)CCC1=O` (configuration not stated), the cytotoxicity at 10 µM was -11.3%.
In the case of `CN1C[C@@H](C(=O)NC2CCCC2)[C@@]2(COc3ccc(F)cc3C2=O)C1` it was 2.1%; in that of `Cc1ccc(-c2nnc(CN3CCCC(Cn4cncn4)C3)o2)cc1` (configuration not stated), -9.07%.
`O=C(NC1CC1)c1ccc2ccc(N3CCN(CC4CC4)CC3)n2c1`: the cytotoxicity at 10 µM came to 1.26%.
As for `Cc1cc(NS(=O)(=O)c2ccc(C(=O)O)cc2F)ccc1F`, the figure is -1.96%; as for `Cc1ccc2[nH]c(=O)c(CNCCCN3CCOCC3)cc2c1`, -14.9%.
Take `Clc1ccc(-c2nc(CN3CCCC3Cn3cncn3)co2)cc1` (configuration not stated): the cytotoxicity at 10 µM was -1.66%.
With `c1cncc(COCC2CC[C@H]3[C@H]2OCCN3Cc2ccoc2)c1` (some centres not stated), the cytotoxicity at 10 µM was 1.2%.
Consider `CC(NC(=O)NCc1ccccc1F)(C(=O)O)c1ccco1` (configuration not stated), for which the cytotoxicity at 10 µM is -5.64%.
As for `O=S(=O)(Cc1ccccc1F)NCCCN1CCCCC1`, the figure is 17.3%; as for `Cn1cc(CNCCc2nccs2)c(-c2cccnc2)n1`, 1.83%; as for `CNC(=O)[C@@H]1C[C@H](N)CN1S(=O)(=O)c1cc(C)c(Cl)cc1C`, -0.869%.
In the case of `O=C1COC2(CCN(CC3CCOCC3)CC2)CN1Cc1ccccn1` it was -2.76%; in that of `CC(NC(=O)CCc1ccsc1)c1ccc2c(c1)NC(=O)CO2` (configuration not stated), -6.16%.
As for `NC(=O)C1CCN(C(=O)CCCc2nnc(-c3ccccc3)o2)C1` (configuration not stated), the figure is -19.8%.
Turning to `Cc1cnn(CC2CCCN2C(=O)c2cc3c(F)cccc3[nH]2)c1` (configuration not stated), the cytotoxicity at 10 µM is -12.7%.
As for `c1ccc(OCCCNCc2cccs2)nc1`, the figure is -0.336%; as for `Cc1c(C)n(CC(O)CN2CCC(C)CC2)c2c(Cl)cccc12` (configuration not stated), -5.12%.
In the case of `CS(=O)(=O)CCOCCNc1cncc(Br)c1` it was 1.83%; in that of `CCc1cccc(N2CCC(NC(=O)c3ccncc3)CC2)c1`, -13.9%.
In the case of `Cn1nnc(NCc2ccccc2OCc2ccc(Cl)cc2)n1` it was 2.71%.
As to `Cc1nnc(N2CCCC(C(=O)c3cccc(Cl)c3)C2)o1` (configuration not stated), the cytotoxicity at 10 µM turned out to be 6.14%.
As for `O=C(NCc1ccccc1-n1cccn1)N1CCC(N2CCCC2)C1` (configuration not stated), the figure is -0.554%.
In the case of `C[C@@H]1CN(Cc2cccnc2)C[C@]12CCN(CCN1CCCC1)C2=O` it was -6.04%; in that of `Cc1ccc(C(=O)N2CC3(CCNCC3)c3cc(Cl)ccc32)cn1`, 1.61%; in that of `Cn1cnc(C(=O)N2CC3(CCN(S(=O)(=O)c4ccccc4)C3)C2)c1`, 3.8%.
`O=C(NCCC1CCCCO1)c1cc(COc2ccccc2F)[nH]n1` (configuration not stated): the cytotoxicity at 10 µM came out at 6.57%.
In the case of `O=C([C@H]1COC[C@H]2CN(C3CCCCC3)C[C@H]21)N1CCOCC1` it was -110%; in that of `COCc1nc(C2CCN(Cc3nccn3C)CC2)no1`, -14.2%.
In the case of `COC[C@@]12CC[C@@H](N3CCOCC3)C[C@H]1CCN(c1ccc(Cl)cn1)C2` it was -5.14%; in that of `CN(C)C(=O)CO[C@H]1CN(Cc2ccoc2)[C@@H]2COC[C@H]12`, 6.17%.
With `COc1ccccc1-c1nnc2n1N=C(N)C(C#N)S2` (configuration not stated), the cytotoxicity at 10 µM is 1.5%.
As for `COc1ccc(C(O)C(=O)N2CCC(c3nccn3C(C)C)CC2)cc1` (configuration not stated), the figure is -0.355%; as for `COc1cc(CN2CC[C@@H](N3CCCCCC3)[C@H](O)C2)cc(Cl)c1OC`, -1.47%; as for `CC(Cc1ccccn1)N(C)C(=O)c1ncc[nH]1` (configuration not stated), 3.04%.
In the case of `CCN1CCN(C(=O)CCC2CCN(C(C)CSC)CC2)CC1` (configuration not stated) it was -0.0154%.
In the case of `NC(=O)Cn1c(CO)cnc1SCC(=O)NCc1ccccc1` it was 0.252%; in that of `CN(C)CCN1CCC(CNCc2c[nH]nc2C(C)(C)C)CC1`, -3.21%.
As to `Cc1ccoc1C(=O)NCC(c1ccccc1Cl)N1CCOCC1` (configuration not stated), the cytotoxicity at 10 µM came out at 8.21%.
As to `O=C(c1cccnc1)N1CC(S(=O)(=O)c2ccc(Cl)cc2)C1`, the cytotoxicity at 10 µM was -0.649%.

For the origin of these results see ChEMBL document CHEMBL4513216, “Probing the Open Global Health Chemical Diversity Library for Multistage-Active Starting Points for Next-Generation Antimalarials” (ACS Infect Dis, 2020).
